Results taken from ChEMBL document CHEMBL4028861, “Selective Nonsteroidal Glucocorticoid Receptor Modulators for the Inhaled Treatment of Pulmonary Diseases” (J Med Chem, 2017).
Values after ≈ are worked out from the molar mass of the structure shown.

Columns and labels:
[1] = Solubility of the compound in phosphate buffer at pH 7.4 using solid sample at 23 degreeC; assay type: physicochemical
Method in brief: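 Solubility measured in 0.1 M phosphate buffer at pH 7.4 and 23 °C, starting from crystalline solid.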

[2] = Lipophilicity, log D of the compound by chromatography; assay type: physicochemical
[3] = Solubility of the compound in phosphate buffer at pH 7.4 using liquid sample at 20 degreeC; assay type: physicochemical
Method in brief: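 Solubility measured in 0.1 M phosphate buffer at pH 7.4 and 20 °C, starting from a 10 mM DMSO stock solution.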

[4] = Intrinsic clearance in human hepatocytes assessed per million cells; assay type: ADME, cell-based, Hepatocyte; details: read-out: CLH
[5] = Mean residence time in Wistar Han rat lung at 0.1 umol/kg, administered as dry powder inhalation by LC-MS/MS analysis; assay type: ADME, tissue-based; details: inhaled or intranasal
[6] = AUC (0 to infinity) in Wistar Han rat lung at 0.1 umol/kg, administered as dry powder inhalation by LC-MS/MS analysis; assay type: ADME; set-up: dose 0.1 umol/kg, route respiratory (INHALATION), time infinity; details: inhaled or intranasal
[7] = Thermodynamic solubility of the compound in human intestinal fluid; assay type: physicochemical; details: read-out: Therm_solubility
[8] = Terminal half life in Wistar Han rat 1 umol/kg, iv administered as bolus dose by LC-MS/MS analysis; assay type: ADME, organism-based; details: in vivo, read-out: beta t1/2 (converted)
[9] = Apparent terminal half life in Wistar Han rat lung at 0.1 umol/kg, administered as dry powder inhalation by LC-MS/MS analysis; assay type: ADME; details: inhaled or intranasal, read-out: betat1/2(app) (converted)
[10] = Oral bioavailability in Wistar Han rat administered via gavage by LC-MS/MS analysis; assay type: ADME, organism-based; details: in vivo
Lung [11] = experiment: Drug uptake in Wistar Han rat lung at 0.1 umol/kg, administered as dry powder inhalation after 24 hrs by LC-MS/MS analysis; assay type: ADME, tissue-based; details: in vivo, inhaled_or_intranasal
[12] = Volume of distribution at steady state in Wistar Han rat at 1 umol/kg, iv administered as bolus dose by LC-MS/MS analysis; assay type: ADME, organism-based; details: in vivo, read-out: Vdss
[13] = Intrinsic clearance in Wistar Han rat hepatocytes assessed per 10^6 cells; assay type: ADME, cell-based, Hepatocyte; details: read-out: CLH
[14] = Cmax in Wistar Han rat plasma at 0.1 umol/kg, administered as dry powder inhalation by LC-MS/MS analysis; assay type: ADME; set-up: dose 0.1 umol/kg, route respiratory (INHALATION); details: inhaled or intranasal
Rattus norvegicus = experiment: Toxicity in inhaled CRL:CD Sprague Dawley rat model of sephadex induced lung edema assessed as induction of thymic involution administered once per day for 3 days; details: in vivo, inhaled_or_intranasal, 72 h
Method in brief: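 Thymic involution scored in the same Sephadex-challenged rats dosed by inhalation, as a sensitive marker of systemic GR agonism.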

Lung [15] = experiment: Drug uptake in Wistar Han rat lung at 0.1 umol/kg, administered as dry powder inhalation after 4 hrs by LC-MS/MS analysis; assay type: ADME; details: in vivo, inhaled_or_intranasal
[16] = Clearance in Wistar Han rat at 1 umol/kg, iv administered as bolus dose by LC-MS/MS analysis; assay type: ADME, organism-based; details: in vivo

SMILES: C[C@H](NC(=O)C(C)(F)F)[C@H](Oc1ccc2c(cnn2-c2cccc(C(=O)N[C@H]3CCS(=O)(=O)C3)c2)c1)c1ccc2c(c1)OCCO2
- solubility thermodynamic [1]: 0.68 µM (≈ 0.445 µg/mL)
- chromatographic logD [2]: 3.6
- solubility [3]: 0.01 µM (≈ 0.00655 µg/mL)
- hepatocyte CLint [4]: 23 µL/min/1e6 cells

SMILES: C[C@H](NC(=O)C(C)(F)F)[C@H](Oc1ccc2c(cnn2-c2cccc(C(=O)N[C@@H]3CCS(=O)(=O)C3)c2)c1)c1ccc2c(c1)OCCO2
- solubility thermodynamic [1]: < 0.1 µM
- MRT [5]: 210 h
- AUC(0-inf) [6]: 5200 µM·h
- solubility thermodynamic [7]: 0.3 µM (≈ 0.196 µg/mL)
- half-life [8]: 0.3 h
- half-life [9]: 179 h
- bioavailability [10]: < 0.1%
- Drug uptake (Lung [11]): 91 %ID
- chromatographic logD [2]: 3.6
- Vd [12]: 2.8 L/kg
- hepatocyte CLint [13]: 31 µL/min/1e6 cells
- Cmax [14]: 4.9 nM
- solubility [3]: < 0.01 µM
- ED25 (Rattus norvegicus): > 0.13 mg/kg
- hepatocyte CLint [4]: 22 µL/min/1e6 cells
- Drug uptake (Lung [15]): 93 %ID

SMILES: C[C@H](NC(=O)C(C)(F)F)[C@H](Oc1ccc2c(cnn2-c2cccc(C(=O)N[C@H]3CCOC3)c2)c1)c1ccc2c(c1)OCCO2
- solubility thermodynamic [1]: 0.09 µM (≈ 0.0546 µg/mL)
- chromatographic logD [2]: 3.7
- solubility [3]: 1.3 µM (≈ 0.789 µg/mL)
- hepatocyte CLint [4]: 30 µL/min/1e6 cells

SMILES: C[C@H](NC(=O)C(C)(F)F)[C@H](Oc1ccc2c(cnn2-c2cccc(C(=O)N[C@H]3CCOC3)c2)c1)c1ccc2c(c1)OCOC2
- solubility thermodynamic [1]: 0.03 µM (≈ 0.0182 µg/mL)
- chromatographic logD [2]: 3.6
- solubility [3]: 0.11 µM (≈ 0.0667 µg/mL)
- hepatocyte CLint [4]: 26 µL/min/1e6 cells

SMILES: C[C@H](NC(=O)C(C)(F)F)[C@H](Oc1ccc2c(cnn2-c2cccc(C(=O)NCc3cccnc3)c2)c1)c1ccc2c(c1)OCCO2
- solubility thermodynamic [1]: 0.23 µM (≈ 0.144 µg/mL)
- MRT [5]: 2.6 h
- AUC(0-inf) [6]: 26 µM·h
- solubility thermodynamic [7]: 2.1 µM (≈ 1.32 µg/mL)
- half-life [8]: 0.2 h
- half-life [9]: 4.9 h
- bioavailability [10]: 0.16%
- Drug uptake (Lung [11]): 0.18 %ID
- chromatographic logD [2]: 3.7
- Vd [12]: 0.97 L/kg
- hepatocyte CLint [13]: 25 µL/min/1e6 cells
- Cmax [14]: 21 nM
- solubility [3]: < 0.1 µM
- ED25 (Rattus norvegicus): 0.012 mg/kg
- hepatocyte CLint [4]: 21 µL/min/1e6 cells
- clearance [16]: 68 mL/min/kg
- Drug uptake (Lung [15]): 4.1 %ID

SMILES: C[C@H](NC(=O)C(C)(F)F)[C@H](Oc1ccc2c(cnn2-c2cccc(C(=O)NCc3cccnc3)c2)c1)c1ccc2c(c1)OCOC2
- solubility thermodynamic [1]: 0.02 µM (≈ 0.0126 µg/mL)
- MRT [5]: 10 h
- AUC(0-inf) [6]: 190 µM·h
- solubility thermodynamic [7]: 1.3 µM (≈ 0.816 µg/mL)
- half-life [8]: 0.1 h
- half-life [9]: 9 h
- bioavailability [10]: 0.3%
- Drug uptake (Lung [11]): 8.6 %ID
- chromatographic logD [2]: 3.6
- Vd [12]: 0.81 L/kg
- hepatocyte CLint [13]: 25 µL/min/1e6 cells
- Cmax [14]: 12 nM
- solubility [3]: < 0.1 µM
- ED25 (Rattus norvegicus): 0.027 mg/kg
- hepatocyte CLint [4]: 21 µL/min/1e6 cells
- clearance [16]: 73 mL/min/kg
- Drug uptake (Lung [15]): 41 %ID

SMILES: C[C@H](NC(=O)C(C)(F)F)[C@H](Oc1ccc2c(cnn2-c2cccc(C(=O)N[C@@H]3CCOC3=O)c2)c1)c1ccc2c(c1)OCCO2
- solubility thermodynamic [1]: 0.22 µM (≈ 0.137 µg/mL)
- chromatographic logD [2]: 3.6
- solubility [3]: 0.16 µM (≈ 0.0993 µg/mL)
- hepatocyte CLint [4]: 17 µL/min/1e6 cells

SMILES: C[C@H](NC(=O)C(F)(F)F)[C@H](Oc1ccc2c(cnn2-c2ccc(F)cc2)c1)c1ccccc1
- chromatographic logD [2]: 6.1
- hepatocyte CLint [4]: < 2.1 µL/min/1e6 cells

SMILES: C[C@H](NC(=O)C(C)(F)F)[C@H](Oc1ccc2c(cnn2-c2cccc(C(=O)N[C@@H]3CCOC3=O)c2)c1)c1ccccc1
- solubility thermodynamic [1]: 0.12 µM (≈ 0.0675 µg/mL)
- chromatographic logD [2]: 3.9
- solubility [3]: 2 µM (≈ 1.13 µg/mL)

SMILES: C[C@H](NC(=O)C(F)(F)F)[C@H](Oc1ccc2c(cnn2-c2ccc(F)cc2)c1)c1ccc2c(c1)OCCO2
- chromatographic logD [2]: 5.7

SMILES: C[C@H](NC(=O)C(C)(F)F)[C@H](Oc1ccc2c(cnn2-c2ccc(F)cc2)c1)c1ccc2c(c1)COCO2
- chromatographic logD [2]: 5.4
- hepatocyte CLint [4]: 20 µL/min/1e6 cells

SMILES: C[C@H](NC(=O)C(C)(F)F)[C@H](Oc1ccc2c(cnn2-c2cccc(C(=O)N3CCC[C@@H]3C(N)=O)c2)c1)c1ccc2c(c1)OCCO2
- chromatographic logD [2]: 2.9
- solubility [3]: 47 µM (≈ 29.8 µg/mL)
- hepatocyte CLint [4]: 11 µL/min/1e6 cells

SMILES: C[C@H](NC(=O)C(C)(F)F)[C@H](Oc1ccc2c(cnn2-c2cccc(C(=O)N3CCC[C@H]3C(N)=O)c2)c1)c1ccccc1
- chromatographic logD [2]: 3.3
- solubility [3]: 85 µM (≈ 48.9 µg/mL)

SMILES: C[C@H](NC(=O)C(F)(F)F)[C@H](Oc1ccc2c(cnn2-c2ccc(F)cc2)c1)c1cccc(OS(=O)(=O)O)c1
- hepatocyte CLint [4]: < 2.7 µL/min/1e6 cells

SMILES: C[C@H](NC(=O)C(C)(F)F)[C@H](Oc1ccc2c(cnn2-c2ccc(F)cc2)c1)c1ccc2c(c1)OCC2
- chromatographic logD [2]: 5.7
- hepatocyte CLint [4]: 14 µL/min/1e6 cells

SMILES: C[C@H](NC(=O)C(C)(F)F)[C@H](Oc1ccc2c(cnn2-c2ccc(F)cc2)c1)c1ccc2c(c1)OCOC2
- chromatographic logD [2]: 5.4
- hepatocyte CLint [4]: 15 µL/min/1e6 cells

SMILES: C[C@H](NC(=O)C(C)(F)F)[C@H](Oc1ccc2c(cnn2-c2cccc(C(=O)N3CCC[C@@H]3C(N)=O)c2)c1)c1ccccc1
- chromatographic logD [2]: 3.3
- solubility [3]: 36 µM (≈ 20.7 µg/mL)
- hepatocyte CLint [4]: < 2.7 µL/min/1e6 cells

SMILES: C[C@H](NC(=O)C(C)(F)F)[C@H](Oc1ccc2c(cnn2-c2cccc(C(=O)NC3CCS(=O)(=O)C3)c2)c1)c1ccccc1 (stereo not given in full)
- solubility thermodynamic [1]: 0.34 µM (≈ 0.203 µg/mL)
- chromatographic logD [2]: 3.8
- solubility [3]: 1 µM (≈ 0.597 µg/mL)
- hepatocyte CLint [4]: < 2.7 µL/min/1e6 cells

SMILES: C[C@H](NC(=O)C(C)(F)F)[C@H](Oc1ccc2c(cnn2-c2cccc(C(=O)N3CCC[C@@H]3C(N)=O)c2)c1)c1ccc2c(c1)OCOC2
- chromatographic logD [2]: 2.9
- solubility [3]: 19 µM (≈ 12 µg/mL)
- hepatocyte CLint [4]: 9.7 µL/min/1e6 cells

SMILES: C[C@H](NC(=O)C(F)(F)F)[C@H](Oc1ccc2c(cnn2-c2ccc(F)cc2)c1)c1cccc(O)c1
- chromatographic logD [2]: 5
- hepatocyte CLint [4]: 33 µL/min/1e6 cells

SMILES: CCCC1O[C@@H]2C[C@H]3[C@@H]4CCC5=CC(=O)C=C[C@]5(C)[C@H]4[C@@H](O)C[C@]3(C)[C@]2(C(=O)CO)O1 (stereo not given in full) [BUDESONIDE]
- chromatographic logD [2]: 3.4
- hepatocyte CLint [4]: 20 µL/min/1e6 cells

SMILES: CCC(=O)O[C@]1(C(=O)SCF)[C@H](C)C[C@H]2[C@@H]3C[C@H](F)C4=CC(=O)C=C[C@]4(C)[C@@]3(F)[C@@H](O)C[C@@]21C [FLUTICASONE PROPIONATE]
- MRT [5]: 6.5 h
- AUC(0-inf) [6]: 200 µM·h
- solubility thermodynamic [7]: 0.62 µM (≈ 0.31 µg/mL)
- half-life [8]: 3.3 h
- half-life [9]: 4.5 h
- bioavailability [10]: < 0.1%
- Drug uptake (Lung [11]): 1.9 %ID
- chromatographic logD [2]: 4.9
- Vd [12]: 31 L/kg
- hepatocyte CLint [13]: 28 µL/min/1e6 cells
- Cmax [14]: 24 nM
- ED25 (Rattus norvegicus): 0.0039 mg/kg
- hepatocyte CLint [4]: 33 µL/min/1e6 cells
- clearance [16]: 103 mL/min/kg
- Drug uptake (Lung [15]): 43 %ID

SMILES: C[C@H](NC(=O)C(C)(F)F)[C@H](Oc1ccc2c(cnn2-c2cccc(C(=O)N[C@@H]3CCOC3)c2)c1)c1ccc2c(c1)OCCO2 [VELSECORAT]
- solubility thermodynamic [1]: 0.02 µM (≈ 0.0121 µg/mL)
- MRT [5]: 23 h
- AUC(0-inf) [6]: 740 µM·h
- solubility thermodynamic [7]: 0.6 µM (≈ 0.364 µg/mL)
- half-life [8]: 0.1 h
- half-life [9]: 17 h
- bioavailability [10]: < 0.1%
- Drug uptake (Lung [11]): 32 %ID
- chromatographic logD [2]: 3.7
- Vd [12]: 0.16 L/kg
- hepatocyte CLint [13]: 34 µL/min/1e6 cells
- Cmax [14]: 7.4 nM
- solubility [3]: < 0.1 µM
- ED25 (Rattus norvegicus): 0.04 mg/kg
- hepatocyte CLint [4]: 29 µL/min/1e6 cells
- clearance [16]: 30 mL/min/kg
- Drug uptake (Lung [15]): 73 %ID
